# Jurkat tox 60K: cytotoxic compounds reducing Jurkat cell viability; Jurkat E6.1 viability, ATP luminescence, 48 h; 56,000 tested, 1.2% active; AID 463; inhibition, % at 4 µM;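 active = inhibition above the mean inhibition of all tested compounds plus 3 SD, cut at about 28% in these data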
# MT1-MMP txn act: activates MT1-MMP transcription; 86,000 tested, 0.16% active; HT1080 MT1-MMP promoter luciferase reporter, luminescence, overnight; active compounds read high; activation factor at 10 µM; AID 750;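 active = activation factor of at least 2 for MT1-MMP transcription at 10 µM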
# Lung fibro prol: blocks proliferation of human lung fibroblasts; 85,000 tested, 1.1% active; viability, % at 10 µM; AID 719; LL 47 human lung fibroblast viability, ATP luminescence; active compounds read low;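 active = viability at or below 50% in the single dose screen; inactive = viability above 50%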;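 note: compound exposure lasted 72 h before the ATP readout; 100% = median luminescence of untreated cell-only wells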
#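 Material: human lung fibroblast line LL 47, low passage; Evaluation: viability percentage against median untreated-cell control; Buffer or medium: 15% FBS in IMEM; Incubation: 72 h compound exposure at 37 °C after overnight plating; Dosing: 0.1% DMSO in all compound wells; Measured by: CellTiter-Glo luminescence.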
# HUVEC prolif 384: blocks proliferation of human endothelial cells; HUVEC proliferation, CellTiter-Glo luminescence, 72 h; active compounds read low; viability, % at 10 µM (by protocol); 86,000 tested, 1.1% active;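 active = viability at or below 30%; inactive = viability above 30%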;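 note: 100% = median luminescence of DMSO-only cell control wells on each plate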
# H69AR inhibit: blocks growth of human H69AR lung tumor cells. H69AR lung tumor viability, ATP luminescence, 72 h; active compounds read low. viability, % at 10 µM. AID 598. 85,000 tested, 6% active;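 active = viability at or below 40%; inactive = viability above 40%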;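 note: multidrug resistant small cell line overexpressing MRP-1 efflux transporter; 100% = mean luminescence of untreated control wells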
# PTK2B oligo ant: Pyk2 (human) oligomerization antagonism; Q14289; Q293 cells, Pyk2 FERM NanoBiT luminescence; active compounds read low; z-score (the deposit names both 25 µM and 10 µM); 99,000 tested, 0.83% active;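 active = Z-score of -3 or lower, scaled per plate to the spread of control and sample wells; inactive = z-score above -3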;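 note: negative z-score means lost luminescence so less FERM oligomerization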
# Target sequence (Q14289 whole entry, looked up): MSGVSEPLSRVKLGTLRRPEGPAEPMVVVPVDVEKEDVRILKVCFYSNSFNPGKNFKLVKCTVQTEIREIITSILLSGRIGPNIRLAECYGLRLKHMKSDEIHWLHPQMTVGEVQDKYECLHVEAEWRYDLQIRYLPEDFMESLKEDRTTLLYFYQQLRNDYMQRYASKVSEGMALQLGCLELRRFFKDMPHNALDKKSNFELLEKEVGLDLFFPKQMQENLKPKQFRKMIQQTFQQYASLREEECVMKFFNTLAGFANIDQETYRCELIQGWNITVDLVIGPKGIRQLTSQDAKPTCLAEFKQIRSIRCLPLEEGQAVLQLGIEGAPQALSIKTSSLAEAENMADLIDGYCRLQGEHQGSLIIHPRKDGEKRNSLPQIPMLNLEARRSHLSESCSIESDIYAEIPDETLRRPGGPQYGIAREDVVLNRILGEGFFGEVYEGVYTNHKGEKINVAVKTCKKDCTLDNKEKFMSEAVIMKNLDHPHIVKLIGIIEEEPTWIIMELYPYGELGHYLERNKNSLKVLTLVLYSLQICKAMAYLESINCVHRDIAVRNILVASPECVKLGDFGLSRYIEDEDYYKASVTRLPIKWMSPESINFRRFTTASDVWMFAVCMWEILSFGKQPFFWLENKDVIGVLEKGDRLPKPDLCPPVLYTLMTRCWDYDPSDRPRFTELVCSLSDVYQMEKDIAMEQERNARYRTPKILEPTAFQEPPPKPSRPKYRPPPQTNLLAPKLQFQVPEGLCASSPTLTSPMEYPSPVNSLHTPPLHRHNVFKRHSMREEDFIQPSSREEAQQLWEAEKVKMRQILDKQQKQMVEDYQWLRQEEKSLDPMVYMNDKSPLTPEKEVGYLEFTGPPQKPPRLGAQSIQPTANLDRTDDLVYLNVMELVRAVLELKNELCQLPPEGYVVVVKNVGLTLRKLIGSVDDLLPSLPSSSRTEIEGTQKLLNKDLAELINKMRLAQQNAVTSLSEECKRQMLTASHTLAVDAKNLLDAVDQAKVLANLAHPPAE
# Numbers without * were called inactive; . = no result given. Rows were chosen to be rich in hits. Some 5.9% of all compounds tested hit in one or more screens of this group.
SMILES,Jurkat tox 60K,MT1-MMP txn act,Lung fibro prol,HUVEC prolif 384,H69AR inhibit,PTK2B oligo ant
O=C(c1ccccc1-c1ccccc1)N1CCN(c2ccccn2)CC1,84*,0.6,53,56,19*,2.2
COc1ccccc1NC(=S)N(CCc1nc2cc(C)c(C)cc2[nH]1)Cc1cccnc1,.,.,.,.,.,-1.1
CN(C)c1ccnc(N(Cc2ccccc2)Cc2ccccc2)c1C#N,.,1.2,97,90,97,-1.7
CCCSc1nc(NCc2ccco2)c2c3c(sc2n1)COC(C)(C)C3,.,1.2,102,88,34*,0.79
O=C1c2ccccc2C(=O)N1SC1CCCCC1,-4,1,62,76,0.6*,0.5
COCCCNC(=O)c1sc2ncnc(N3CCc4ccccc4C3)c2c1C,.,1.1,68,60,28*,-0.01
Cc1oc(-c2ccccc2)cc1C(=O)Nc1cccc2ccccc12,.,1.2,100,98,34*,0.93
CCN=c1scc(-c2ccc3c(c2)NC(=O)CO3)n1N=C1CCCC1,36*,1.2,109,72,76,2.8
O=S1(=O)N=C(Nc2ccc(O)c(CN3CCCCC3)c2)c2ccccc21,1,1.3,.,100,33*,0
CCOc1ccc(C(=O)N2CCCCCC2)cc1,-1,1.2,98,100,97,0
Cn1c(=O)c(C(=O)NC2CCCCCCC2)c(O)c2ccccc21,-4,1.2,96,102,99,0.26
COc1cc(OC)nc(Oc2ccccc2C(=O)Oc2ccc(F)cc2Cl)n1,.,.,.,.,.,-1.7
CCOc1cc(/C=N/NC(=O)Cn2nc([N+](=O)[O-])cc2C)ccc1OCc1ccc(F)cc1,.,1.1,81,42,84,1.3
Cc1nn(-c2ccccc2)c2sc(C(=O)NC3CCCCC3)cc12,2,1.1,103,81,59,-1.4
COc1cc2c(cc1NC(=O)Cn1cnc3c1c(=O)n(C)c(=O)n3C)oc1ccccc12,4,1.1,86,76,8.1*,.
Cc1ccc2[nH]c3c(N4CCN(Cc5ccc6c(c5)OCO6)CC4)ncnc3c2c1,.,1.1,93,41,54,.
Cc1cc(N)n2ncc(-c3cccc(Br)c3)c2n1,1,1.7,66,46,26*,-1.4
C#CCn1c(=NC(=O)c2ccc(Br)s2)sc2cccc(OC)c21,.,.,38*,55,2.6*,.
CSc1nc(N2CCOCC2)c2ccccc2n1,-1,1,96,97,81,-0.34
Cc1ccc(C)c(NC(=O)CCC(=O)NNC(=O)c2cccc([N+](=O)[O-])c2)c1,.,.,.,.,.,1.6
COC(=O)[C@@]1(Cc2ccccc2)[C@H]2c3cc(C(=O)N4CCCC4)n(Cc4ccccc4)c3C[C@H]2CN1C(=O)c1ccccc1,.,1.2,.,.,.,.
Cc1ccc(N=Cc2c(O)n(-c3ccc4c(c3)OCO4)c(=O)c3ccccc23)cc1,.,1,72,21*,9.1*,-0.54
CCOc1ccccc1NC(=O)c1cc(Cl)ccc1NC(=O)c1ccco1,-1,1,93,50,29*,0.36
CC(C)c1nnc(NC(=O)c2c(O)c3cccc4c3n(c2=O)CCC4)s1,15,0.8,67,109,34*,-0.72
COc1cccc(-c2nc(CS(=O)(=O)CC(=O)NCCC(C)C)c(C)o2)c1,0,1.1,.,.,.,.
SMILES,Jurkat tox 60K,MT1-MMP txn act,Lung fibro prol,HUVEC prolif 384,H69AR inhibit,PTK2B oligo ant
O=C(CN(Cc1ccco1)C(=O)c1ccccc1)Nc1ccc(Cl)c(Cl)c1,.,.,.,.,.,-3.7*
COc1ccccc1-c1ccc(NC2CCCC2)nn1,.,2.1*,95,98,70,-0.11
O=S(=O)(NCc1ccco1)c1ccc(Cl)nc1,.,.,.,.,.,0.73
Cc1nc(SCC(=O)Nc2ccccc2)c2oc3ccccc3c2n1,6,1.1,91,47,12*,-0.98
CCOC(=O)c1nn(-c2ccccc2)c(C#N)c1NC(=O)c1nn(CC)cc1Br,10,1.1,96,85,69,-3.5*
O=S(=O)(Nc1ccc(-c2nc3cccnc3s2)cc1)c1cccs1,1,1.3,87,93,88,.
CCOC(=O)c1c(C)[nH]c(C(=O)COC(=O)c2oc3ccccc3c2C)c1C,.,1,99,75,80,0.68
CC1CCCN(C(=O)c2ccc(S(=O)(=O)N3CCC(c4nc5ccccc5s4)CC3)cc2)C1 (centres undefined),.,1.2,88,89,32*,-0.43
COC(=O)/C=c1\sc2ncnn2c1=O,-1,1.2,98,97,7.9*,-0.32
COC(=O)C1=CN(C(C)C)C=C(C(=O)OC)C1c1cc(Br)c(OC)c(OC)c1,.,1.2,97,95,110,-3.6*
CCN(CC)S(=O)(=O)c1ccc(N2CCN(S(=O)(=O)c3ccccc3C#N)CC2)nc1,.,1.1,92,92,38*,-0.35
O=C(Nc1nnc(-c2ccccc2Cl)o1)c1nc2ccccc2s1,.,.,99,52,28*,.
N#CC(c1ccccc1)c1ccc2c(C(F)(F)F)cc(C(F)(F)F)nc2n1 (centres undefined),.,1,39*,63,24*,-2.1
CCCCCCNC(=O)CC(c1ccccc1)c1cc(Br)ccc1O (centres undefined),.,1.1,94,11*,47,-2.6
CC(C)OCCCNC(=O)c1ccncc1,12,1,100,101,93,0.35
COc1ccc(-c2cc(C(F)(F)F)nc(SCCC(=O)N3CCOCC3)n2)cc1,1,0.9,.,104,39*,0.04
Cc1cccc(NC(=O)c2c(O)c3cccc4c3n(c2=O)CCC4)n1,-5,1.2,100,103,85,.
Cc1nc2cc(C(F)(F)F)ccc2n1C1CCN(CC(=O)NC(C)(C)C)CC1,-3,1,101,108,57,1.1
CC(C)c1ccc(CC(C)C2C3=C(CCCC3=O)OC3=C2C(=O)CCC3)cc1 (centres undefined),.,1.1,91,81,92,-4.2*
CCOC(=O)N1CCN(C2=NC3(CCCCC3)C(C#N)C(=O)N2)CC1 (centres undefined),-2,1,103,97,107,0.52
CCn1c(COc2cccc(C)c2)nc2ccccc21,.,1.1,100,94,96,1.1
CN=C1c2cc3cc(OC)ccc3n2CCN1Cc1ccccc1,.,1.1,46*,58,19*,1.7
Cc1ccc(NC(=O)c2ccccc2)cc1OC(=O)c1ccccc1,.,.,.,.,.,-0.37
CCOCCOC(=O)c1[nH]c2c(c1C)C(=O)CC(c1ccc(N(C)C)cc1)C2 (centres undefined),1,1.1,.,.,.,.
COc1cc(C2c3c(oc4ccccc4c3=O)C(=O)N2Cc2ccco2)ccc1O (centres undefined),.,1.1,95,86,85,-0.64
CCOC(=O)C1=C(c2cccc(F)c2)NC(=S)NC1C (centres undefined),.,.,.,.,.,-0.47
O=C(CCCn1c(=O)c2ccccc2n(Cc2ccccc2)c1=O)NCc1ccco1,17,.,103,73,88,0.44
c1ccc(COc2ccc(CN3CCN(c4ccccn4)CC3)cc2)cc1,.,1.2,98,96,83,0.48
CCCN1C(=O)/C(=C/C=C2\N(CC)c3ccccc3C2(C)C)SC1=S,.,.,.,.,.,-3*

# Source: PubChem BioAssay
